Here are results for three compounds from ChEMBL document CHEMBL4706606, “Re-evaluating pretomanid analogues for Chagas disease: Hit-to-lead studies reveal both in vitro and in vivo trypanocidal efficacy” (Eur J Med Chem, 2020).

Values after ≈ are worked out from the molar mass of the structure shown. Active and inactive are the calls of the source.

Data set [1] in a line: Kinetic solubility of compound in water sonicated for 15 mins by HPLC analysis.
For data set [2], the system named is Trypanosoma cruzi. Description: Antitrypanosomal activity against Trypanosoma cruzi Tulahuen strain C2C4 amastigotes infected in rat L6 cells assessed as inhibition of parasite growth incubated for 96 hrs by chlorophenol red-fl-D-galactopyranoside based colorimetric analysis. The data set is classed as functional, organism-based. As to conditions: for IC50: Tulahuen strain C2C4, L6, 96 h; for IC90: Tulahuen strain C2C4, L6, time 96 hrs. The essentials:
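Tulahuen strain TcVI T. cruzi expressing β-galactosidase, grown in L6 rat skeletal myoblast host cells. IC50/IC90 growth inhibition. Each value is the mean of ≥2 independent determinations using fresh sample stock.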

Data set [3] is described as follows: Selectivity index, ratio of IC50 for cytotoxicity against rat 3T3 cells to IC50 for antitrypanosomal activity against Trypanosoma cruzi Tulahuen strain C2C4 amastigotes infected in rat 3T3 cells. The following applies: 3T3 cells.
A short description of data set [4]: Cytotoxicity against rat 3T3 cells assessed as reduction in cell viability incubated for 72 hrs by alamar blue assay. The class given is ADME, cell-based. As to conditions: NIH3T3, 72 h. (Alamar Blue is a resazurin reagent that responds to reducing activity.)
The nature of data set [5]: Half life in human liver microsomes incubated for 60 mins.
Data set [6] has as its system Trypanosoma cruzi. Description: Antitrypanosomal activity against Trypanosoma cruzi Y strain amastigotes infected in U2OS cells assessed as inhibition of parasite growth at 0.37 ug/ml by image-based assay relative to control.
Data set [7] in a line: Inhibition of Trypanosoma cruzi Tulahuen C4 strain CYP51 expressed in Escherichia coli by fluorescence based assay.
Data set [8] deals with L6. Nature of the data set: Cytotoxicity against rat L6 cells assessed as reduction in cell viability incubated for 72 hrs by alamar blue assay. The data set is classed as ADME, cell-based. As to conditions: L6, 72 h.
Data set [9] is described as follows: Selectivity index, ratio of IC50 for cytotoxicity against rat L6 cells to IC50 for antitrypanosomal activity against Trypanosoma cruzi Tulahuen strain C2C4 amastigotes infected in rat L6 cells.
Data set [10] concerns Trypanosoma cruzi. Nature of the data set: Antitrypanosomal activity against Trypanosoma cruzi Tulahuen strain C2C4 amastigotes infected in […] cells assessed as reduction in parasite growth incubated for 48 hrs by chlorophenol red-fl-D-galactopyranoside based colorimetric analysis relative to control. The class given is functional.
Data set [11] concerns Trypanosoma cruzi. Description: Antitrypanosomal activity against Trypanosoma cruzi Tulahuen strain C2C4 amastigotes infected in […] cells assessed as reduction in parasite growth incubated for 48 hrs by chlorophenol red-fl-D-galactopyranoside based colorimetric analysis. The data set is classed as functional, organism-based. The following applies: for IC50: Tulahuen strain C2C4, NIH3T3, 48 h; for IC90: Tulahuen strain C2C4, NIH3T3, time 48 hrs.

In data set [12] the test system is Trypanosoma cruzi. Nature of the data set: Antitrypanosomal activity against bloodstream trypomastigotes form of Trypanosoma cruzi CL Brener infected in BALB/c mouse assessed as reduction of parasite in mouth/nasal region at 50 mg/kg, po qd administered for 5 days starting from day 114 post infection followed by cyclophosphamide induced …. The data set is classed as functional, organism-based. The following applies: time 5.0 day.

Data set [13] is described as follows: Plasma concentration in Swiss mouse at 50 mg/kg, po measured upto 24 hrs by LC-MS/MS analysis.
For data set [14], the system named is Trypanosoma cruzi. Nature of the data set: Antitrypanosomal activity against bloodstream trypomastigotes form of Trypanosoma cruzi CL Brener infected in BALB/c mouse assessed as reduction in parasite in caecum at 50 mg/kg, po qd administered for 5 days starting from day 114 post infection followed by cyclophosphamide induced immunosuppression on days 135, 139 and 143 post infection and measured for 149 days by bioluminescence analysis. The following applies: time 5.0 day. The class given is functional, organism-based. In outline: (§1)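 Female BALB/c mice, 8 weeks old, ~18 g, 5 per group. Infected i.p. with 10^3 bloodstream trypomastigotes of bioluminescent CL Brener (pTRIX2-RE9h). From day 114 p.i., oral dosing once daily for 5 days: reference drugs at 100 mg/kg in HPMC-SV with 5% DMSO, PEG400 vehicle at 50 mg/kg. Cyclophosphamide 200 mg/kg i.p. on days 135, 139 and 143. Final imaging day 149. Ex vivo organ bioluminescence days 149-151.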

The test system of data set [15] is Trypanosoma cruzi. Nature of the data set: Antitrypanosomal activity against bloodstream trypomastigotes form of Trypanosoma cruzi CL Brener infected in BALB/c mouse assessed as reduction in parasitemia at 50 mg/kg, po administered 5 days after 114 days post infection followed by cyclophosphamide induced immunosuppression on day 143 post infection and measured for 149 days by bioluminescence analysis. The class given is functional, organism-based. The following applies: time 5.0 day. The essentials: as §1

The subject of data set [16] is Trypanosoma cruzi. Description: Antitrypanosomal activity against bloodstream trypomastigotes form of Trypanosoma cruzi CL Brener infected in BALB/c mouse assessed as reduction of parasite in small intestine at 50 mg/kg, po qd administered for 5 days starting from day 114 post infection followed by cyclophosphamide induced …. As to conditions: time 5.0 day. The data set is classed as functional, organism-based.

Data set [17] can be described thus: Thermodynamic solubility of compound in PEG400. The data set is classed as physicochemical.
In data set [18] the test system is Trypanosoma cruzi. Nature of the data set: Antitrypanosomal activity against Trypanosoma cruzi amastigotes assessed as inhibition of parasite growth at 10 ug/ml relative to control.
In data set [19] the target is Cytochrome P450 3A4 (Homo sapiens, UniProt P08684). Nature of the data set: Inhibition of CYP3A4 in human liver microsome using testosterone as substrate. (Microsomes from liver hold many membrane-bound enzymes, among them those of drug oxidation.)
Sequence of Cytochrome P450 3A4 (P08684 whole entry): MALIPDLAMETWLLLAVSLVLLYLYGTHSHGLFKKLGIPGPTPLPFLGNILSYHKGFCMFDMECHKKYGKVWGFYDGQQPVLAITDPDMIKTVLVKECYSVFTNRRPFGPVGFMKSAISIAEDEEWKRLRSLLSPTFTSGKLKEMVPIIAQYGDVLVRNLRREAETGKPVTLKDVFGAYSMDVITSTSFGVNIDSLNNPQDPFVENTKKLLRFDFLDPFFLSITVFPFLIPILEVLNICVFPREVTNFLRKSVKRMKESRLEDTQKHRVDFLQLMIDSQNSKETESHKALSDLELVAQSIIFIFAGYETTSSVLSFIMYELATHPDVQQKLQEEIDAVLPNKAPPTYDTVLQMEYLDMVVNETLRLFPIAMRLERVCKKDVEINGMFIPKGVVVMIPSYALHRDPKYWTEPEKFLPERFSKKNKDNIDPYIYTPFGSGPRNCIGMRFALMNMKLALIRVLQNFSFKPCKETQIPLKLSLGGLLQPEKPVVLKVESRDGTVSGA

As a reminder, the solubility (kinetic) is the concentration staying in solution when a stock, usually in DMSO, is diluted into the medium. As a reminder, the IC50 is the concentration that inhibits the measured activity by half. By IC90 is commonly meant the point of the concentration-response curve where the effect stands at 90%. One may read the half-life as the time needed for the level to fall by half in the phase considered. A higher half-life goes with slow decline. Broadly, the inhibition is the share of the control response that was lost under treatment. Turning to `O=[N+]([O-])c1cn2c(n1)OC[C@@H](OCC#Cc1ccc(-c3ccc(OC(F)(F)F)cc3)cn1)C2`, in [1], the kinetic solubility at 0.25 h stood at 0.49 µg/mL (≈ 1.06 µM). The IC50 was 320 nM in data set [2]; above 37000 nM in data set [4]; above 10000 nM in data set [7]; above 100000 nM in data set [8]; 730 nM in [11]. The results for the IC90 in [2] and in data set [11] were 990 nM and 1000 nM, respectively. Besides, the selectivity ratio is above 51 in data set [3] and above 313 in data set [9]. This compound had a half-life at 1 h in [5] above 4.17 h. In [6], the inhibition at 0.37 µg/mL came out at 44%. Moreover, the “%max” value in [10] stood at 99%.
What is called thermodynamic solubility is the concentration in solution at equilibrium with solid. On to `O=[N+]([O-])c1cn2c(n1)OC[C@H](Oc1ccc(OC(F)(F)F)cc1)C2`, for which the outcome in data set [12], in [14], in data set [15] and in data set [16] was Active. The IC50 in [2] is 400 nM; in data set [4] it was above 73000 nM; in data set [7], above 10000 nM; in data set [8], above 100000 nM; in [11], 1200 nM. Besides, the IC90 in data set [2] turned out to be 1000 nM; in [11], 1700 nM. Moreover, the selectivity ratio in data set [3] was above 61; in [9], above 250. In data set [13], this compound displayed a concentration at 24 h of 11 µM. In addition, in data set [10], the “%max” value turned out to be 99%. In addition, the solubility (thermodynamic) in data set [17] is 21000 µg/mL (≈ 60800 µM).
On to `O=[N+]([O-])c1cn2c(n1)OC[C@@H](OCc1ccc(-c3ccc(C(F)(F)F)cc3Cl)cc1)C2`, for which the solubility (kinetic) at 0.25 h in data set [1] turned out to be 0.48 µg/mL (≈ 1.06 µM). Besides, the values for the IC50 in data set [2], in [19] and in data set [8] were 3700 nM, above 20000 nM and 34000 nM, respectively. Besides, in [2], the concentration for an effect of 90% (IC90) amounted to 8000 nM. Also, the inhibition at 10 µg/mL in data set [18] was found to be 94%. This compound showed a half-life at 1 h in [5] above 4.17 h. Also, in data set [13], the concentration at 24 h stood at 9.1 µM. The selectivity ratio in [9] was determined as 9.2.
